Key:
MCF7 = assay: Anticancer activity against human MCF-7 cells assessed as cell growth inhibition measured after 48 hrs by MTT assay; assay type: functional, cell-based; conditions: MCF7, 48 h
Procedure, shortened: (§1)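 MTT test on ATCC lines grown in RPMI with 10% FBS and antibiotic/antimycotic at 37 °C in 5% CO₂. Cells were seeded at 4 x 10^3/well and treated for 48 h at 2.5, 5, 10 and 20 µM, from DMSO stocks diluted in medium. MTT (10 mg/mL stock) was then added for 3 h and absorbance read at 540 nm. IC50 derived; three independent experiments.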

HepG2 = assay: Anticancer activity against human HepG2 cells assessed as cell growth inhibition measured after 48 hrs by MTT assay; assay type: functional, cell-based; conditions: HepG2, 48 h; procedure, shortened: as §1
HEK293 = assay: Cytotoxicity against human HEK293 cells assessed as cell growth inhibition measured after 48 hrs by MTT assay; assay type: cell-based; conditions: HEK293, 48 h; procedure, shortened: as §1
MDA-MB-231 = assay: Anticancer activity against human MDA-MB-231 cells assessed as cell growth inhibition measured after 48 hrs by MTT assay; assay type: functional, cell-based; conditions: MDA-MB-231, 48 h; procedure, shortened: as §1
B16-F10 = assay: Anticancer activity against mouse B16-F10 cells assessed as cell growth inhibition measured after 48 hrs by MTT assay; assay type: functional, cell-based; conditions: B16-F10, 48 h; procedure, shortened: as §1

Compound | IC50 (MCF7) | IC50 (HepG2) | IC50 (MDA-MB-231) | IC50 (B16-F10) | IC50 (HEK293)
COC(=O)c1c(-c2cc(O)c3c(c2)C(=O)c2cccc(O)c2C3=O)nn(-c2ccccc2)c1C(=O)OC | 9.96 µM | 3.41 µM | 6.78 µM | 5.61 µM | 8.86 µM
COC(=O)c1c(-c2cc(O)c3c(c2)C(=O)c2cccc(O)c2C3=O)nn(-c2ccc(OC(F)(F)F)cc2)c1C(=O)OC | 1.16 µM | 2.29 µM | 3.68 µM | 6.09 µM | 6.84 µM
CCOC(=O)c1c(-c2cc(O)c3c(c2)C(=O)c2cccc(O)c2C3=O)nn(-c2ccc(OC)cc2)c1C(=O)OCC | 3.86 µM | 5.68 µM | 4.7 µM | 2.15 µM | 10.1 µM
COC(=O)c1c(-c2cc(O)c3c(c2)C(=O)c2cccc(O)c2C3=O)nn(-c2ccccc2C)c1C(=O)OC | 4.66 µM | 3.46 µM | 1.49 µM | 3.34 µM | 5.01 µM
CCOC(=O)c1c(-c2cc(O)c3c(c2)C(=O)c2cccc(O)c2C3=O)nn(-c2ccccc2)c1C(=O)OCC | 3.18 µM | 12.3 µM | 21.7 µM | 2.22 µM | 4.56 µM
COc1cccc2c1C(=O)c1c(O)c3c(c(O)c1C2=O)C[C@@](O)(C(=O)CO)C[C@@H]3O[C@H]1C[C@H](N)[C@H](O)[C@H](C)O1 [DOXORUBICIN] | – | 2.35 µM | 2.56 µM | 3.28 µM | 1.65 µM
CCOC(=O)c1c(-c2cc(O)c3c(c2)C(=O)c2cccc(O)c2C3=O)nn(-c2ccccc2C)c1C(=O)OCC | 1.13 µM | 1.35 µM | 7.56 µM | 1.57 µM | 2.47 µM

Continued, in another order:

IC50 (MCF7) | IC50 (HepG2) | IC50 (MDA-MB-231) | IC50 (B16-F10) | Compound | IC50 (HEK293)
1.04 µM | 1 µM | 0.9 µM | 1.85 µM | CCOC(=O)c1c(-c2cc(O)c3c(c2)C(=O)c2cccc(O)c2C3=O)nn(-c2ccc(C)c(C)c2)c1C(=O)OCC | 1.03 µM
6.35 µM | 1.15 µM | 0.99 µM | 3.46 µM | CCOC(=O)c1c(-c2cc(O)c3c(c2)C(=O)c2cccc(O)c2C3=O)nn(-c2cccc(C)c2)c1C(=O)OCC | 1.12 µM
7.26 µM | 2.6 µM | 1.85 µM | 5.4 µM | CCOC(=O)c1c(-c2cc(O)c3c(c2)C(=O)c2cccc(O)c2C3=O)nn(-c2cccc(F)c2)c1C(=O)OCC | 1.93 µM

Source: ChEMBL document CHEMBL4732018, “Design, synthesis, and biological evaluation of pyrazole-linked aloe emodin derivatives as potential anticancer agents” (RSC Med Chem, 2021)
